Measurements: ChEMBL document CHEMBL1154756, “Synthesis of new chalcone derivatives containing acridinyl moiety with potential antimalarial activity” (Eur J Med Chem, 2010)
Activity calls are given as the source filed them. No cut-off for these calls is given here.

Assays:
Plasmodium falciparum [1] = assay: Antimalarial activity against chloroquine-sensitive Plasmodium falciparum NF54 assessed as inhibition of schizont maturation at 2 ug/ml after 36-40 hrs relative to control; format: functional; design: scale not given: the % may be the effect or the level left
Outline: (§1)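 NF-54 cultures were kept in RPMI 1640 with 25 mM HEPES, 1% bicarbonate and 0.5% ALBUMAX-II. Wells held 3% haematocrit in medium with 10% FBS, and compound was added from a 5 mg/mL DMSO stock diluted in medium. Duplicates were incubated at 37 °C in CO2 for 36–40 h. Rings, trophozoites and schizonts were counted per 100 parasites on Giemsa smears, giving % maturation inhibition versus untreated control.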

Plasmodium falciparum [2] = assay: Antimalarial activity against chloroquine-sensitive Plasmodium falciparum NF54 assessed as inhibition of schizont maturation at 100 ug/ml after 36-40 hrs relative to control; format: functional; design: scale not given: the % may be the effect or the level left; outline: as §1
Plasmodium falciparum [3] = assay: Antimalarial activity against chloroquine-sensitive Plasmodium falciparum NF54 assessed as inhibition of schizont maturation at 50 ug/ml after 36-40 hrs relative to control; format: functional; design: scale not given: the % may be the effect or the level left; outline: as §1
Plasmodium falciparum [4] = assay: Antimalarial activity against chloroquine-sensitive Plasmodium falciparum NF54 assessed as inhibition of schizont maturation at 10 ug/ml after 36-40 hrs relative to control; format: functional; design: scale not given: the % may be the effect or the level left; outline: as §1
Plasmodium falciparum [5] = assay: Antimalarial activity against chloroquine-resistant Plasmodium falciparum W2; format: functional, organism-based
Plasmodium falciparum [6] = assay: Antimalarial activity against chloroquine-sensitive Plasmodium falciparum NF54 assessed as inhibition of schizont maturation at 0.4 ug/ml after 36-40 hrs relative to control; format: functional; design: scale not given: the % may be the effect or the level left; outline: as §1
Plasmodium yoelii [7] = assay: Antimalarial activity against chloroquine-resistant Plasmodium yoelii N67 infected in Swiss mice (Mus musculus) assessed as suppression of parasitaemia at 50 mg/kg, intraperitoneal once daily for 4 consecutive days measured after 4 days; format: functional
Plasmodium yoelii [8] = assay: Antimalarial activity against chloroquine-resistant Plasmodium yoelii N67 infected in Swiss mice (Mus musculus) assessed as suppression of parasitaemia at 50 mg/kg, intraperitoneal once daily for 4 consecutive days measured after 6 days; format: functional, organism-based; design: dose 50 mg/kg
Plasmodium falciparum [9] = assay: Antimalarial activity against chloroquine-sensitive Plasmodium falciparum NF54 assessed as inhibition of schizont maturation at 0.08 ug/ml after 36-40 hrs relative to control; format: functional; design: scale not given: the % may be the effect or the level left; outline: as §1
Plasmodium yoelii [10] = assay: Antimalarial activity against chloroquine-resistant Plasmodium yoelii N67 infected in Swiss mice (Mus musculus) assessed as mean survival time at 50 mg/kg, intraperitoneal once daily for 4 consecutive days; format: functional
Plasmodium falciparum [11] = assay: Antimalarial activity against chloroquine-sensitive Plasmodium falciparum NF54 assessed as inhibition of schizont maturation at 0.50 ug/ml after 36-40 hrs relative to control; format: functional; design: scale not given: the % may be the effect or the level left
Plasmodium falciparum [12] = assay: Antimalarial activity against chloroquine-sensitive Plasmodium falciparum NF54 assessed as inhibition of schizont maturation at 0.0625 ug/ml after 36-40 hrs relative to control; format: functional; design: scale not given: the % may be the effect or the level left
Plasmodium falciparum [13] = assay: Antimalarial activity against chloroquine-sensitive Plasmodium falciparum NF54 assessed as inhibition of schizont maturation at 0.125 ug/ml after 36-40 hrs relative to control; format: functional; design: scale not given: the % may be the effect or the level left
Plasmodium falciparum [14] = assay: Antimalarial activity against chloroquine-sensitive Plasmodium falciparum NF54 assessed as inhibition of schizont maturation at 0.25 ug/ml after 36-40 hrs relative to control; format: functional; design: scale not given: the % may be the effect or the level left
Plasmodium falciparum [15] = assay: Antimalarial activity against chloroquine-sensitive Plasmodium falciparum NF54 assessed as inhibition of schizont maturation; format: functional; design: scale not given: the % may be the effect or the level left
Outline: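 P. falciparum NF-54 was grown in RPMI 1640 with 25 mM HEPES, 1% sodium bicarbonate and 0.5% ALBUMAX-II. The assay used 3% haematocrit in medium with 10% FBS, with a DMSO stock (5 mg/mL) diluted in medium to five-fold dilutions. Duplicate wells were incubated at 37 °C in CO2 for 36–40 h, then Giemsa smears were read. MIC was the concentration fully blocking maturation to schizonts.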

Row | SMILES | Activity (Plasmodium falciparum [1]) | Activity (Plasmodium falciparum [2]) | Activity (Plasmodium falciparum [3]) | Activity (Plasmodium falciparum [4]) | Activity (Plasmodium falciparum [6]) | other results
1 | O=C(/C=C/c1ccccc1)c1ccc(Nc2c3ccccc3nc3ccccc23)cc1 | 42.8% | 100% | 100% | 100% |  | 
2 | CC(C)=CCc1cc(/C=C/C(=O)c2ccc(O)cc2O)ccc1O [LICOAGROCHALCONE A] |  |  |  |  |  | IC50 (Plasmodium falciparum [5]): 10.3 µM
3 | O=C(/C=C/C=C/c1ccccc1)c1ccc(Nc2c3ccccc3nc3ccccc23)cc1 | 64.3% | 100% | 100% | 100% | 0% | 
4 | Cc1cccc(/C=C/C(=O)c2ccc(Nc3c4ccccc4nc4ccccc34)cc2)c1 | 0% | 100% | 100% | 100% |  | 
5 | COc1ccc(/C=C/C(=O)c2ccc(Nc3c4ccccc4nc4ccccc34)cc2)cc1 | 85.7% | 100% | 100% | 100% | 71.4% | Activity (Plasmodium yoelii [7]): inactive; Activity (Plasmodium yoelii [8]): inactive; Activity (Plasmodium falciparum [9]): 14.3%; Survival (Plasmodium yoelii [10]): 10.67 days
6 | O=C(/C=C/c1ccc(Cl)cc1)c1cccc(Nc2c3ccccc3nc3ccccc23)c1 | 0% | 100% | 100% | 100% |  | 
7 | CCN(CC)CCCC(C)Nc1ccnc2cc(Cl)ccc12 (stereo not given) [CHLOROQUINE] |  |  |  |  |  | Activity (Plasmodium falciparum [11]): 100%; Activity (Plasmodium falciparum [12]): 74.3%; Activity (Plasmodium falciparum [13]): 97.1%; Activity (Plasmodium falciparum [14]): 100%
8 | O=C(/C=C/c1cccc([N+](=O)[O-])c1)c1ccc(Nc2c3ccccc3nc3ccccc23)cc1 | 0% | 100% | 100% | 100% |  | 
9 | Cc1ccc(/C=C/C(=O)c2ccc(Nc3c4ccccc4nc4ccccc34)cc2)cc1 | 42.8% | 100% | 100% | 100% |  | 
10 | COc1ccc(/C=C/C(=O)c2cccc(Nc3c4ccccc4nc4ccccc34)c2)cc1 | 71.4% | 100% | 100% | 100% | 7.1% | Activity (Plasmodium yoelii [7]): 6.22%; Activity (Plasmodium yoelii [8]): inactive; Survival (Plasmodium yoelii [10]): 15.2 days
11 | COc1cc(/C=C/C(=O)c2ccc(Nc3c4ccccc4nc4ccccc34)cc2)cc(OC)c1OC | 57.1% | 100% | 100% | 100% | 5.7% | 
12 | O=C(/C=C/c1ccccc1)c1cccc(Nc2c3ccccc3nc3ccccc23)c1 | 97.1% | 100% | 100% | 100% | 4.3% | Activity (Plasmodium yoelii [7]): inactive; Activity (Plasmodium yoelii [8]): inactive; Survival (Plasmodium yoelii [10]): 15.5 days
13 | COc1cc(/C=C/C(=O)c2ccc(O)c(CC=C(C)C)c2O)ccc1O [CROTAORIXIN] |  |  |  |  |  | Activity (Plasmodium falciparum [15]): 100%
14 | O=C(/C=C/c1ccc(Cl)cc1)c1ccc(Nc2c3ccccc3nc3ccccc23)cc1 | 0% | 100% | 100% | 100% |  | 
